Each block holds one compound with its values, some of them ahead of it. Activity calls are given as the source filed them. No cut-off for these calls is given here.
What was measured:
Stearoyl-CoA desaturase = target: T1, Stearoyl-CoA desaturase (Homo sapiens, UniProt O00767); assay: Inhibition of SCD1 in human HepG2 cells assessed as [14C]stearic acid to [14C]oleic acid conversion pretreated 15 mins before [14C]stearic acid addition measured after 4 hrs by HPLC based scintillation assay; format: cell-based
T1 sequence (O00767 whole entry): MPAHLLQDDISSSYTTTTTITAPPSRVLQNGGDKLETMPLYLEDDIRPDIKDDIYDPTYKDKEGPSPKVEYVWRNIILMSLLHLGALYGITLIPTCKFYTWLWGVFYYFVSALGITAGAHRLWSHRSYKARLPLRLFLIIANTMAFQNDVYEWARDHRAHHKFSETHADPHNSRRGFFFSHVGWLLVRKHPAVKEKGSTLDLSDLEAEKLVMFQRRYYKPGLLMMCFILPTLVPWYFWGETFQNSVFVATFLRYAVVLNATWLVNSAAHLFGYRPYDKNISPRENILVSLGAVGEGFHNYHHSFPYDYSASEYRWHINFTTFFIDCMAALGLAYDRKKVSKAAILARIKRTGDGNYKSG

Acyl-CoA desaturase 1 = target: T2, Acyl-CoA desaturase 1 (Rattus norvegicus, UniProt P07308); assay: Inhibition of SCD1 in Wistar rat liver microsome assessed as [3H]stearoyl-CoA to [3H]oleoyl-CoA conversion pretreated 1 hr before [3H]stearoyl-CoA addition measured after 60 mins by HPLC based scintillation assay; format: microsomes
T2 sequence (P07308 whole entry): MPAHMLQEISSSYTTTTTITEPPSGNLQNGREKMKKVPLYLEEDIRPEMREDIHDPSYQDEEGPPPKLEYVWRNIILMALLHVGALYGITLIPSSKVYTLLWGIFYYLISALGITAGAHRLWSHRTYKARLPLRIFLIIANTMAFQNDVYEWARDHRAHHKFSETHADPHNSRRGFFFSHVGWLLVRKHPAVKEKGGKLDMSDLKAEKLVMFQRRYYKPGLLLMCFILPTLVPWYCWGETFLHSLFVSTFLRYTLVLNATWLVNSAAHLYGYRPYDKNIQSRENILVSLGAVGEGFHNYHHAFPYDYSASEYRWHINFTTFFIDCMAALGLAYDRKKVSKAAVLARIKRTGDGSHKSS

Mus musculus [1] = assay: Toxicity in C57BL/6 mouse assessed as progressive alopecia at 0.2 mg/kg, po dosed QD for 7 days; format: organism-based, C57BL6; parameters: dose 0.2 mg/kg, route oral; settings: in vivo, 168 h
Mus musculus [2] = assay: Inhibition of SCD in po dosed C57BL/6 mouse liver assessed as [14C]stearic acid to [14C]oleic acid conversion after 3 hrs by liver SCD activity index; format: functional; settings: C57BL6, Liver
Procedure, shortened: (§1)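 In vivo SCD activity was measured in mice fed a high carbohydrate diet and dosed orally. At 3 h, [1-14C]-stearic acid tracer was given intravenously and its conversion to [1-14C]-oleic acid in liver lipids was followed. The SCD activity index is the 14C-oleic/14C-stearic acid ratio. Liver compound concentration was also measured, and the ED50 was derived from the dose-response.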

Mus musculus [3] = assay: Toxicity in C57BL/6 mouse assessed as partial eye closure at 0.2 mg/kg, po dosed QD for 7 days; format: organism-based, C57BL6; parameters: dose 0.2 mg/kg, route oral; settings: in vivo, 168 h
[4] = Oral bioavailability in C57BL/6 mouse at 10 mg/kg; format: ADME, organism-based, C57BL6; settings: in vivo
[5] = AUC (0 to 24 hrs) in C57BL/6 mouse at 10 mg/kg, po; format: ADME, organism-based, C57BL6; parameters: time < 24 hr, dose 10 mg/kg, route oral; settings: plasma
[6] = Biodistribution in C57BL/6 mouse liver at 10 mg/kg, po after 6 hrs; format: ADME, organism-based, C57BL6; parameters: dose 10 mg/kg, route oral; settings: read-out: Drug uptake
Procedure, shortened: (§2)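 Tissue distribution was measured in C57BL6 mice 6 h after a single 10 mg/kg oral dose. Compound levels were determined in liver, adipose tissue and plasma, and tissue-to-plasma ratios were calculated.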

[7] = Biodistribution in C57BL/6 mouse skin at 10 mg/kg, po after 6 hrs; format: ADME, organism-based, C57BL6, Zone of skin; parameters: dose 10 mg/kg, route oral; settings: read-out: Drug uptake
[8] = Ratio of drug level in liver to plasma in C57BL/6 mouse at 10 mg/kg, po after 6 hrs; format: ADME, organism-based, C57BL6; parameters: dose 10 mg/kg, route oral; procedure, shortened: as §2
Mus musculus [9] = assay: Inhibition of SCD in C57BL/6 mouse liver assessed as [14C]stearic acid to [14C]oleic acid conversion at 0.1 mg/kg, po after 3 hrs by liver SCD activity index; format: functional, organism-based; parameters: dose 0.1 mg/kg; settings: C57BL6; procedure, shortened: as §1
Mus musculus [10] = assay: Antiobesity activity in C57BL/6 mouse assessed as reduction in high fat diet-induced body weight gain at 0.2 mg/kg, po dosed QD for 4 weeks relative to control; format: functional, C57BL6; parameters: scale not given: the % may be the effect or the level left
[11] = Plasma concentration in C57BL/6 mouse at 0.3 mg/kg, po dosed QD for 3 days and measured on day 3; format: ADME, organism-based, C57BL6; parameters: dose 0.3 mg/kg, route oral
Procedure, shortened: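 C57BL6 mice on a high fat diet were dosed orally once daily for 3 days at 0.3 mg/kg. Plasma was sampled on day 3 at the terminal 24 h post-dose point.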

[12] = Drug level in C57BL/6 mouse liver at 0.3 mg/ kg, po after 3 hrs; format: ADME, organism-based, C57BL6; parameters: dose 0.3 mg/ kg, route oral; settings: read-out: Drug uptake; procedure, shortened: as §1
[13] = Drug level in C57BL/6 mouse blood at 0.3 mg/ kg, po after 3 hrs; format: ADME, organism-based, C57BL6; parameters: dose 0.3 mg/ kg, route oral; settings: read-out: Drug uptake
[14] = Ratio of drug level in adipose tissue to plasma in C57BL/6 mouse at 10 mg/kg, po after 6 hrs; format: ADME, organism-based, C57BL6; parameters: dose 10 mg/kg, route oral; procedure, shortened: as §2
Mus musculus [15] = assay: Antidiabetic activity in C57BL/6 mouse assessed as reduction in insulin level at 0.2 mg/kg, po dosed QD for 4 weeks; format: functional, C57BL6; parameters: scale not given: the % may be the effect or the level left
[16] = Drug level in C57BL/6 mouse blood at 1 mg/ kg, po after 3 hrs; format: ADME, organism-based, C57BL6; parameters: dose 1 mg/ kg, route oral; settings: read-out: Drug uptake
[17] = Drug level in C57BL/6 mouse liver at 0.1 mg/ kg, po after 3 hrs; format: ADME, organism-based, C57BL6; parameters: dose 0.1 mg/ kg, route oral; settings: read-out: Drug uptake; procedure, shortened: as §1
Mus musculus [18] = assay: Inhibition of SCD in C57BL/6 mouse liver assessed as [14C]stearic acid to [14C]oleic acid conversion at 0.3 mg/kg, po after 3 hrs by liver SCD activity index; format: functional; settings: C57BL6, Liver; procedure, shortened: as §1
Mus musculus [19] = assay: Antidiabetic activity in C57BL/6 mouse assessed as reduction in plasma glucose level at 0.2 mg/kg, po dosed QD for 4 weeks; format: functional, C57BL6; parameters: scale not given: the % may be the effect or the level left
[20] = Biodistribution in C57BL/6 mouse adipose tissue at 10 mg/kg, po after 6 hrs; format: ADME, organism-based, C57BL6; parameters: dose 10 mg/kg, route oral; settings: read-out: Drug uptake; procedure, shortened: as §2
Mus musculus [21] = assay: Inhibition of SCD in C57BL/6 mouse liver assessed as [14C]stearic acid to [14C]oleic acid conversion at 1 mg/kg, po after 3 hrs by liver SCD activity index; format: functional; settings: C57BL6, Liver; procedure, shortened: as §1
[22] = Drug level in C57BL/6 mouse blood at 0.1 mg/ kg, po after 3 hrs; format: ADME, organism-based, C57BL6; parameters: dose 0.1 mg/ kg, route oral; settings: read-out: Drug uptake
[23] = Plasma concentration in C57BL/6 mouse at 10 mg/kg, po after 6 hrs; format: ADME, organism-based, C57BL6; parameters: dose 10 mg/kg, route oral; procedure, shortened: as §2
[24] = Drug level in C57BL/6 mouse liver at 1 mg/ kg, po after 3 hrs; format: ADME, organism-based, C57BL6; parameters: dose 1 mg/ kg, route oral; settings: read-out: Drug uptake; procedure, shortened: as §1

IC50 (Stearoyl-CoA desaturase): 775 nM
IC50 (Acyl-CoA desaturase 1): 750 nM
SMILES: COC(=O)Nc1cnc(N2CCC(Oc3ccccc3C(F)(F)F)CC2)s1

IC50 (Acyl-CoA desaturase 1): 150 nM
SMILES: NC(=O)Nc1cnc(N2CCC(Oc3ccccc3C(F)(F)F)CC2)s1

bioavailability [4]: 33%
IC50 (Stearoyl-CoA desaturase): 16 nM
IC50 (Acyl-CoA desaturase 1): 4 nM
AUC(0-t) at 24 h [5]: 2.9 µM·h
SMILES: FC(F)(F)c1ccccc1OC1CCN(c2ncc(-c3ncon3)s2)CC1

bioavailability [4]: 24%
IC50 (Stearoyl-CoA desaturase): 39 nM
IC50 (Acyl-CoA desaturase 1): 15 nM
AUC(0-t) at 24 h [5]: 3.5 µM·h
SMILES: Cc1nc(-c2cnc(N3CCC(Oc4ccccc4C(F)(F)F)CC3)s2)no1

IC50 (Stearoyl-CoA desaturase): 7 nM
IC50 (Acyl-CoA desaturase 1): 3 nM
SMILES: NC(=O)c1nnc(N2CCC(Oc3ccccc3C(F)(F)F)CC2)s1

IC50 (Stearoyl-CoA desaturase): 55 nM
IC50 (Acyl-CoA desaturase 1): 14 nM
SMILES: FC(F)(F)c1ccccc1OC1CCN(c2ncc(-c3ncco3)s2)CC1

IC50 (Stearoyl-CoA desaturase): 1020 nM
IC50 (Acyl-CoA desaturase 1): 41 nM
SMILES: NS(=O)(=O)c1cnc(N2CCC(Oc3ccccc3C(F)(F)F)CC2)s1

IC50 (Acyl-CoA desaturase 1): 750 nM
SMILES: Cc1nnc(-c2cnc(N3CCC(Oc4ccccc4C(F)(F)F)CC3)s2)s1

IC50 (Stearoyl-CoA desaturase): 10 nM
IC50 (Acyl-CoA desaturase 1): 3 nM
SMILES: NC(=O)c1cnc(N2CCC(Oc3ccccc3C(F)(F)F)CC2)s1

concentration at 6 h [6]: 6700 nM
concentration at 6 h [7]: 1800 nM
Kp at 6 h [8]: 6
bioavailability [4]: 48%
concentration at 72 h [11]: 180 nM
concentration at 3 h [12]: 1900 nM
concentration at 3 h [13]: < 25 nM
Kp at 6 h [14]: 8
concentration at 3 h [16]: 180 nM
IC50 (Stearoyl-CoA desaturase): 1 nM
concentration at 3 h [17]: 600 nM
IC50 (Acyl-CoA desaturase 1): 1 nM
concentration at 6 h [20]: 8900 nM
concentration at 3 h [22]: < 25 nM
concentration at 6 h [23]: 1100 nM
AUC(0-t) at 24 h [5]: 16.8 µM·h
concentration at 3 h [24]: 5700 nM
SMILES: OCc1nc(-c2cnc(N3CCC(Oc4ccccc4C(F)(F)F)CC3)s2)no1
inhibition (Mus musculus [9]): inactive
Activity (Mus musculus [10]): 24%
Activity (Mus musculus [1]): Toxic
Activity (Mus musculus [15]): 4%
ED50 (Mus musculus [2]): 0.3 mg/kg
Activity (Mus musculus [3]): Toxic
inhibition in vivo at 0.3 mg/kg (Mus musculus [18]): 45%
Activity (Mus musculus [19]): 24%
inhibition in vivo at 1 mg/kg (Mus musculus [21]): 89%

IC50 (Stearoyl-CoA desaturase): 65 nM
IC50 (Acyl-CoA desaturase 1): 34 nM
SMILES: FC(F)(F)c1ccccc1OC1CCN(c2ncc(-c3nnco3)s2)CC1

Continued, compound first:

SMILES: NC(=O)c1cnc(N2CC[C@@H](Oc3ccccc3C(F)(F)F)C2)s1
IC50 (Acyl-CoA desaturase 1): > 20000 nM

SMILES: NC(=O)c1cc(N2CCC(Oc3ccccc3C(F)(F)F)CC2)no1
IC50 (Stearoyl-CoA desaturase): 14 nM
IC50 (Acyl-CoA desaturase 1): 8 nM

SMILES: NC(=O)c1nnc(N2CCC(Oc3ccccc3C(F)(F)F)CC2)o1
IC50 (Stearoyl-CoA desaturase): 199 nM
IC50 (Acyl-CoA desaturase 1): 83 nM

SMILES: NC(=O)c1cnc(N2CCN(C(=O)c3ccccc3C(F)(F)F)CC2)s1
Activity (Mus musculus [1]): Toxic
IC50 (Stearoyl-CoA desaturase): 254 nM
ED50 (Mus musculus [2]): 3 mg/kg
Activity (Mus musculus [3]): Toxic
IC50 (Acyl-CoA desaturase 1): 106 nM

SMILES: NC(=O)c1cnc(N2CC[C@H](Oc3ccccc3C(F)(F)F)C2)s1
IC50 (Stearoyl-CoA desaturase): 84 nM
IC50 (Acyl-CoA desaturase 1): 12 nM

SMILES: NC(=O)c1cnc(N2CCN(Cc3ccccc3C(F)(F)F)CC2)s1
IC50 (Stearoyl-CoA desaturase): 153 nM
IC50 (Acyl-CoA desaturase 1): 76 nM

SMILES: NC(=O)c1csc(N2CCC(Oc3ccccc3C(F)(F)F)CC2)n1
IC50 (Stearoyl-CoA desaturase): 6520 nM
IC50 (Acyl-CoA desaturase 1): 676 nM

SMILES: NC(=O)c1cnc(N2CCN(S(=O)(=O)c3ccccc3C(F)(F)F)CC2)s1
IC50 (Acyl-CoA desaturase 1): > 3000 nM

SMILES: NC(=O)c1nnc(N2CCC(Oc3ccccc3C(F)(F)F)CC2)[nH]1
IC50 (Stearoyl-CoA desaturase): 2820 nM
IC50 (Acyl-CoA desaturase 1): 127 nM

SMILES: NC(=O)c1nc(N2CCC(Oc3ccccc3C(F)(F)F)CC2)no1
IC50 (Acyl-CoA desaturase 1): 1630 nM

SMILES: NC(=O)c1cnc(N2CCC(Sc3ccccc3C(F)(F)F)CC2)s1
IC50 (Stearoyl-CoA desaturase): 24 nM
IC50 (Acyl-CoA desaturase 1): 4 nM

SMILES: O=C1CCCN1c1cnc(N2CCC(Oc3ccccc3C(F)(F)F)CC2)s1
IC50 (Stearoyl-CoA desaturase): 174 nM
IC50 (Acyl-CoA desaturase 1): 164 nM

Source: ChEMBL document CHEMBL1154928, “SAR and optimization of thiazole analogs as potent stearoyl-CoA desaturase inhibitors” (Bioorg Med Chem Lett, 2010)
